# Compound activity deposited in PubChem BioAssay by The Scripps Research Institute Molecular Screening Center.
# Shown are actives, neighbours in structure and some others; about 2.4% of the full set was active somewhere.
# NPY-Y1 PAM-ag – NPY-Y1 receptor potentiators or agonists, primary screen, cell-based | Neuropeptide Y receptor type 1 (Homo sapiens), P25929 | NPY-Y1 expressing cells, potentiator/agonist activation | activation, % at 3.6 µM | 220,000 tested, 0.37% active | AID 1304, 2008; in the data active = activation above about 33%, passing the limit was not always enough;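 note: cells stimulated with NPY at EC10 then isoproterenol at EC100; 0% = low agonist plus stimulus and 100% = saturating agonist plus stimulus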
# Target sequence (P25929 whole entry, looked up): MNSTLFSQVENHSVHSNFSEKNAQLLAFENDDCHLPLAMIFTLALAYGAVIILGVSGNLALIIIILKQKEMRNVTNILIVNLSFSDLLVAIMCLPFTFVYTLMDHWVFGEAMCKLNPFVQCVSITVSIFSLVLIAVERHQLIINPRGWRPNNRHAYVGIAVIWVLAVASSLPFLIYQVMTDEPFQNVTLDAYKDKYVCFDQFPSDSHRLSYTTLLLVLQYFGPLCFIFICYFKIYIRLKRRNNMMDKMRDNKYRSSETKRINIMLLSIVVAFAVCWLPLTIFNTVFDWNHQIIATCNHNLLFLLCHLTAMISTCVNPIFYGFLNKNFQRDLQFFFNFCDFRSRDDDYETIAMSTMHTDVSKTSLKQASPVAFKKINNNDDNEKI
# NPY-Y2 PAM-ag – NPY-Y2 potentiators or agonists, primary screen, cell-based; Neuropeptide Y receptor type 2 (Homo sapiens), P49146; cells expressing NPY-Y2, potentiator/agonist read-out; activation, % at 3.6 µM; 220,000 tested, 0.45% active; AID 1359, 2008; in the data active = activation above about 27%;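 note: cells stimulated with NPY near EC25 plus isoproterenol at EC100; 0% = vehicle plus submaximal agonist and 100% = vehicle plus saturating agonist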
# S1P4 agonist – S1P4 receptor agonists, primary screen, cell-based; Sphingosine 1-phosphate receptor 4 (Homo sapiens), O95977; S1P4-expressing cell line, agonist reporter assay; activation, % at 4.98 µM; 220,000 tested, 0.35% active; in the data active = activation above about 11%;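 note: 0% = DMSO vehicle and 100% = reference agonist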
# S1P4 antagonist – S1P4 receptor antagonists, primary screen, cell-based; Sphingosine 1-phosphate receptor 4 (Homo sapiens), O95977; 220,000 tested, 0.26% active; inhibition, % at 4.98 µM; S1P4-expressing cells, antagonist mode, reporter read-out; in the data active = inhibition above about 29%;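 note: 0% = wells stimulated with agonist and 100% = vehicle wells without agonist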
# NPY-Y1 antag – NPY-Y1 receptor antagonists, primary screen, cell-based; HEK293-CNG Y1 cells, membrane potential fluorescence; NPY at EC95, then isoproterenol; inhibition, % at 3.6 µM; 200,000 tested, 1% active;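 active = inhibition above the campaign mean inhibition of all tested compounds plus 3 SD, cut at about 20% in these data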;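 note: 0% = DMSO wells given NPY plus isoproterenol and 100% = isoproterenol alone without NPY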
#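 material = HEK293 cells with Y1 receptor plus CNG channel | also added = NPY 25 nM then isoproterenol 1 µM plus Ro 20-1724 25 µM | schedule = dye 3 h, compound 60 min room temperature, stimulation 45 min | measured by = membrane potential fluorescence | benchmarks = high control isoproterenol alone, low control NPY with isoproterenol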
# NPY Y2 blocker – NPY-Y2 receptor antagonists, primary screen, cell-based; 140,000 tested, 0.99% active; AID 793, 2007; inhibition, % at 2.7 µM; NPY-Y2 expressing cells, antagonist mode; in the data active = inhibition above about 17%;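 note: 0% = vehicle with agonist challenge and 100% = reference antagonist with challenge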
# Starred values were filed as active, the others as inactive; · = no result given.
SMILES,NPY-Y1 PAM-ag,NPY-Y2 PAM-ag,S1P4 agonist,S1P4 antagonist,NPY-Y1 antag,NPY Y2 blocker
COc1ccc(CNc2nc3ccccc3n2CCN2CCCCC2)c(OC)c1,-29,-7,-1,6,29*,26*
CCOc1ccc(NC(=O)C2CCC(CNc3c(N4CCC(C)CC4)c(=O)c3=O)CC2)cc1 (centres undefined),-6,15,1,-5,·,·
Cc1ccc2nc(C)c(C(=O)NN=C3CCCCCC3)n2c1,21,20,-1,-6,1,·
Cn1cnnc1SCC(=O)Nc1ccc(Cl)cn1,74*,71*,0,-5,-12,·
CC(=O)Oc1ccc2c(c1)Oc1cc(OC(C)=O)ccc1C21OC(=O)c2ccccc21,-21,17,-1,2,32*,79*
Cc1cc(Oc2ccc3ccccc3c2)nc(SCC(=O)c2ccccc2)n1,-114,-17,-1,-12,50*,41*
CCOCCCNC(=S)N1CCC(C(=O)c2ccc3c(c2)OCCO3)CC1,-14,-4,-2,-10,-3,·
CSc1nc2ccccc2n1CC(=O)Nc1cc(C(F)(F)F)ccc1N1CCOCC1,-3,0,0,-13,24*,23*
COC(=O)c1ccccc1NC(=O)c1ccccc1SC,-21,3,0,7,11,0
COC(=O)C1=C(C)NC2=C(C(=O)CCC2)C1c1cn(Cc2ccc(Cl)cc2Cl)nc1-c1ccccc1 (centres undefined),-66,-28,1,-50,65*,19*
Cc1ccc2cc(CN(CCN3CCCC3)C(=O)Nc3ccc(F)cc3)c(=O)[nH]c2c1C,-55,-29,0,-13,26*,5
Cn1nc(C(F)(F)F)c(-c2cccc(C(F)(F)F)c2)c1NC(=O)Nc1ccc(F)cc1,111*,102*,-1,17,·,·
CC(=O)Nc1ccc(S(=O)(=O)N2CCN(c3nc(NC4CCCC4)c4ccccc4n3)CC2)cc1,-1,32*,2,-5,13,9
Cc1onc(-c2ccc(Cl)cc2Cl)c1-c1csc(N/N=C/c2ccccc2)n1,26,21,1,4,·,·
N=c1c(-c2nc3ccccc3[nH]2)cc(C(=O)c2cccs2)nn1-c1ccc(Cl)cc1,48*,43*,1,-14,-9,0
COc1cccc(CN(C)C(=O)c2cc(COc3ccc4ncccc4c3)on2)c1,-59,19,-1,2,21*,·
CCC(C)Sc1cc(C(F)(F)F)c(C(=O)Nc2ccc(Cl)cc2)cn1 (centres undefined),-22,-23,1,-20,·,·
Clc1ccc(/C=C/c2nc(Cl)c(-c3ccc(Cl)cc3)c(Cl)n2)cc1,3,-3,1,-5,·,·
COc1ccc(C(=O)NNC(=O)CSc2nnc(-c3cccnc3)o2)cc1,6,-4,1,-8,2,·
CC(C)CNC1=C(C(=S)Nc2ccccc2)C(=O)CC(C)(C)C1,21,8,-3,-6,-3,-2
CC1CC(=O)NN=C1c1ccc(N(C)C)c([N+](=O)[O-])c1 (centres undefined),-88,-43,1,-8,78*,94*
COc1ccc(/C=C/C(=O)Oc2cccc(/C=N/NC(=O)Cc3ccc(Br)cc3)c2)cc1,-6,-18,1,1,·,·
Cc1ccccc1-c1oc(C)c(C)[n+]1[O-],24,-20,0,6,-5,·
COC(=O)C(C)Sc1nc2c(c(=O)[nH]c(=O)n2C)n1CCCc1ccccc1 (centres undefined),-47,-12,4,-17,46*,46*
O=C(Oc1ccc(C(=S)N2CCC(O)CC2)cc1)c1ccc(Cl)cc1,3,-21,1,-1,0,·
SMILES,NPY-Y1 PAM-ag,NPY-Y2 PAM-ag,S1P4 agonist,S1P4 antagonist,NPY-Y1 antag,NPY Y2 blocker
COCCN1C(=S)NC(c2cccc(C(F)(F)F)c2)C(C(=O)N2CCOCC2)=C1C (centres undefined),14,-3,-1,-2,1,·
N[C@@H](Cc1ccccc1)c1nnc(SCc2ccccc2Cl)o1,-12,9,0,-1,1,5
CC(C)c1c(Cl)c(O)c(-c2ccccc2)c(=O)n1-c1ccc(F)cc1,1,2,1,-15,2,1
Cc1cccc(Nc2nc(-c3ccncc3)cs2)c1,47*,35*,1,-4,-21,·
CCOC(=O)[C@@H]1C(c2c(OC)cc(OC)cc2OC)=NO[C@@H]1C(=O)OCC,69*,33*,1,0,-7,0
CCOc1ccccc1C1C(C#N)=C(N)Oc2cc(N)ccc21 (centres undefined),113*,49*,1,6,-4,2
CN(C)c1ccc(NC(=O)c2ccc([N+](=O)[O-])cc2Cl)cc1,4,2,0,-9,-1,1
Cc1ccccc1NC(=S)N(C)Cc1cccs1,104*,101*,2,-5,-17,-1
Nc1nc2c(C(=O)N3CCOCC3)nnn2c2ccccc12,12,-17,-1,-10,·,·
Cc1ccc(NC(=O)COC(=O)CCc2ccc(S(=O)(=O)N3CCOCC3)cc2)cc1F,17,7,0,-6,1,·
COCC(C)NC(=O)CCS(=O)(=O)c1nc(-c2ccc(OC)cc2)cc(C(F)(F)F)n1 (centres undefined),-17,2,-1,-5,1,3
CC1CN(c2oc(COc3ccc(Cl)cc3Cl)nc2C#N)CC(C)O1 (centres undefined),-17,-2,-1,9,29*,23*
Cc1noc(C)c1C(=O)Nc1nc(C23CC4CC(CC(C4)C2)C3)cs1,45*,72*,0,3,-11,0
O=C(NC1CCCCC1)N1CCN(Cc2ccco2)CC1,-14,-25,1,-9,1,·
O=[N+]([O-])c1ccc(/C=N/Nc2ccc3ccccc3c2)o1,76*,66*,0,-15,-19,-10
CC(CCc1ccccc1)NCC(O)c1ccc(O)c(C(N)=O)c1 (centres undefined),116*,103*,3,-26,-14,1
COc1ccccc1-n1c(=O)c(C#N)c(-c2ccc([N+](=O)[O-])cc2)c2cc(C(=O)c3ccccc3O)cnc21,73*,49*,-1,-3,·,·
CCCNC(=O)c1nnsc1S(=O)(=O)c1ccc(Cl)cc1,-4,-22,-3,64*,-4,·
CC1CCCCN1C(=O)COc1ccc(F)cc1 (centres undefined),0,16,1,9,2,·
Cc1cc(Oc2ccc(Br)cc2)nc(SCC(=O)c2ccccc2)n1,-72,-56,2,-20,52*,39*
O=C(O)CC1(O)C(=O)N(Cc2ccccc2)c2ccccc21 (centres undefined),6,-10,2,0,0,·
COC(=O)c1ccc(C2C(Oc3ccc(OC)cc3)C(=O)N2CCc2ccc(OC)c(OC)c2)cc1 (centres undefined),-15,3,-1,-11,11,3
